Results reported in ChEMBL document CHEMBL3272042, “Novel heterocyclic nitrofurfural hydrazones. In vivo antirypanosomal activity” (J Med Chem, 1976).
In brackets after ≈: the same amount, converted by molar mass. Activity calls are given as the source filed them. No cut-off for these calls is given here.

Key:
[1] = tested on: Trypanosoma cruzi; assay: Antitrypanosomal activity against bloodstream forms of Trypanosoma cruzi infected in C3H/He mouse assessed as increase in mean survival time at 100 mg/kg, po bid administered through gavage starting 3 days post challenge for 5 successive days relative to control; type: functional; conditions: for survival at 100 mg/kg: Trypanosoma cruzi, po, 72 h
How it was run: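 Male C3H/He mice infected ip with 2×10^3 bloodstream T. cruzi (Brazilian strain). Compound micronized to 0.5-2.0 μ and suspended in 0.9% NaCl, 1.0% Na carboxymethylcellulose, 0.5% Tween 80, 0.05% antifoam B; given at 100 mg/kg (0.01 ml/2 g) by gavage twice daily for 5 days from day 3 post-infection; groups of 7. Value is percent IMST over untreated controls; Student's t test.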

[2] = tested on: Trypanosoma cruzi; assay: Antitrypanosomal activity against bloodstream forms of Trypanosoma cruzi by in vitro assay; type: functional; conditions: for MIC: Trypanosoma cruzi
How it was run: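 Serial dilution in liquid culture in Warren's medium. Read-outs are the minimum inhibitory concentration (MIC) and the minimum lethal concentration (MLC), both in μg/ml.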

[3] = tested on: Mus musculus; assay: Toxicity in C3H/He mouse infected with bloodstream forms of Trypanosoma cruzi assessed as weight loss at 100 mg/kg, po bid administered through gavage starting 3 days post challenge for 5 successive days; type: organism-based; parameters: dose 100 mg/kg, route oral; conditions: in vivo, 72 h
How it was run: (§1)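 Male C3H/He mice were infected ip with 2×10^3 bloodstream forms of a Brazilian T. cruzi strain. Compounds were micronized to 0.5-2.0 μ and suspended in 0.9% NaCl, 1.0% Na-CMC, 0.5% Tween 80 and 0.05% antifoam B, dosed at 0.01 ml/2 g body weight. Groups of seven got 100 mg/kg by gavage twice daily for 5 days, starting day 3 postinfection, with untreated controls.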

[4] = tested on: Trypanosoma cruzi; assay: Antitrypanosomal activity against bloodstream forms of Trypanosoma cruzi infected in C3H/He mouse assessed as increase in mean survival time at 100 mg/kg, ip bid starting 3 days post challenge for 5 successive days relative to control; type: functional; conditions: 72 h, route intraperitoneal
How it was run: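 Infection: ip inoculation of 2×10^3 bloodstream forms of a Brazilian T. cruzi strain into male C3H/He mice. Compound given by intraperitoneal route, 100 mg/kg twice daily. Value is percent increase in mean survival time beyond untreated controls, taken from mortality records; significance by Student's t test.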

[5] = tested on: Trypanosoma cruzi; assay: Antitrypanosomal activity against bloodstream forms of Trypanosoma cruzi infected in C3H/He mouse assessed as parasitologic cures at 100 mg/kg, po bid administered through gavage starting 3 days post challenge for 5 successive days relative to control; type: functional, organism-based; parameters: dose 100 mg/kg; how it was run: as §1
[6] = tested on: Mus musculus; assay: Toxicity in C3H/He mouse infected with bloodstream forms of Trypanosoma cruzi assessed as weight loss at 200 mg/kg, po qid administered 4 times a day through gavage starting 3 days post challenge for 5 successive days; conditions: in vivo, 72 h
[7] = tested on: Trypanosoma cruzi; assay: Antitrypanosomal activity against bloodstream forms of Trypanosoma cruzi infected in C3H/He mouse assessed as parasitologic cures at 200 mg/kg, po administered 4 times a day through gavage starting 3 days post challenge for 5 successive days relative to control; type: functional, organism-based; parameters: dose 200 mg/kg
How it was run: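 Male C3H/He mice were infected ip with 2×10^3 bloodstream T. cruzi forms (Brazilian strain). Compound was given orally at 200 mg/kg four times daily for 5 days, then followed for parasitemia, survival and body weight.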

Work on `O=[N+]([O-])c1ccc(/C=N/Nc2cc(Cl)nc3nccn23)o1` yielded a survival at 100 mg/kg [1] of 4.4%, an MLC [2] of 100 µg/mL (≈ 326 µM) and an MIC [2] of 10 µg/mL (≈ 32.6 µM).

In the case of `Cc1cc(N/N=C/c2ccc([N+](=O)[O-])o2)n2ncc(S(=O)(=O)O)c2n1`, the survival at 100 mg/kg [1] is reported as 9%, the Activity [3] is reported as “Non-toxic” and the MLC [2] is reported as 100 µg/mL (≈ 273 µM). For the same molecule, the MIC [2] was over 10 µg/mL.

In the case of `O=[N+]([O-])c1ccc(/C=N/Nc2cc(Cl)nc3ccnn23)o1`, the survival at 100 mg/kg [1] is reported as 36.3%, the Activity [3] is reported as “Non-toxic” and the MLC [2] is reported as 1 µg/mL (≈ 3.26 µM). For the same molecule, the MIC [2] was under 1 µg/mL.

In the case of `O=[N+]([O-])c1ccc(/C=N/Nc2ccnc3ccnn23)o1`, the survival at 100 mg/kg [1] is reported as under 1%, the Activity [3] is reported as “Non-toxic” and the MLC [2] is reported as 10 µg/mL (≈ 36.7 µM). The MIC [2] was 10 µg/mL (≈ 36.7 µM).

With `Cc1cc(N/N=C/c2ccc([N+](=O)[O-])o2)n2ncc(-c3ccccc3)c2n1` the Activity [3] was “Non-toxic”, the MLC [2] was 1 µg/mL (≈ 2.76 µM) and the MIC [2] was under 1 µg/mL.

`Cc1nc(N/N=C/c2ccc([N+](=O)[O-])o2)n2nc(-c3ccccc3)cc2n1` gave a survival at 100 mg/kg [1] of 24.9%, an MLC [2] of 3.2 µg/mL (≈ 8.81 µM) and an MIC [2] of 1 µg/mL (≈ 2.75 µM).

`Cc1cc(N/N=C/c2ccc([N+](=O)[O-])o2)n2ncc(-c3ccc(Cl)cc3)c2n1` was tested, and the survival at 100 mg/kg [4] was 20.5%, the Activity [3] was “Non-toxic” and the MLC [2] was 3.2 µg/mL (≈ 8.06 µM). It also gave an MIC [2] of 1 µg/mL (≈ 2.52 µM).

With `Cc1cc(N/N=C/c2ccc([N+](=O)[O-])o2)n2ncc(Br)c2n1` the survival at 100 mg/kg [1] was 21.9%, the Activity [3] was “Non-toxic” and the MLC [2] was over 100 µg/mL. For the same molecule, the MIC [2] was 100 µg/mL (≈ 274 µM).

With `CCOC(=O)c1cnn2c(N/N=C/c3ccc([N+](=O)[O-])o3)cc(C)nc12` the survival at 100 mg/kg [1] was 1.3%, the Activity [3] was “Non-toxic” and the MLC [2] was 10 µg/mL (≈ 27.9 µM). It also gave an MIC [2] of 10 µg/mL (≈ 27.9 µM).

`O=[N+]([O-])c1ccc(/C=N/Nc2cc(Cl)nc3c(Cl)cnn23)o1` was tested, and the survival at 100 mg/kg [1] was 14.6%, the Activity [3] was “Non-toxic” and the MLC [2] was 10 µg/mL (≈ 29.3 µM). For the same molecule, the MIC [2] was 10 µg/mL (≈ 29.3 µM).

With `Cc1cc(N/N=C/c2ccc([N+](=O)[O-])o2)n2ccnc2n1` the MLC [2] was over 100 µg/mL and the MIC [2] was over 100 µg/mL.

With `Cc1cc(N/N=C/c2ccc([N+](=O)[O-])o2)n2nccc2n1` the survival at 100 mg/kg [1] was 63.4%, the Activity [3] was “Non-toxic” and the Activity [5] was “inactive”. For the same molecule, the Activity [6] was “Toxic”, the MLC [2] was 10 µg/mL (≈ 34.9 µM) and the MIC [2] was 10 µg/mL (≈ 34.9 µM). For the same molecule, the Activity [7] was “inactive”.

`Cc1cc(N/N=C/c2ccc([N+](=O)[O-])o2)n2ncc(S(=O)(=O)[O-])c2n1.[Na+]` was tested, and the Survival [1] was 8.5%, the Activity [3] was “Non-toxic” and the MLC [2] was over 100 µg/mL. It also gave an MIC [2] of over 100 µg/mL.

`Cc1cc(N/N=C/c2ccc([N+](=O)[O-])o2)n2ncnc2n1` showed a survival at 100 mg/kg [1] of 4.3%, an MLC [2] of over 100 µg/mL and an MIC [2] of over 100 µg/mL.
